hERG protect: compounds protecting human hERG from proarrhythmic drug block. activation (rescue from dofetilide block), less the hit threshold, % at 10 µM. CHO-hERG, FluxOR thallium flux, dofetilide IC70 present. 310,000 tested, 0.51% active. Q12809;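 active = activation above the mean of controls blocked by dofetilide plus 5 SD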;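 also: thallium influx through hERG after potassium depolarization seen as dye fluorescence rise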
KCNQ1 block: inhibitors of human KCNQ1 potassium channel. P51787. CHO-K1 KCNQ1, FluxOR thallium flux fluorescence; hits give high values. B-score at 10 µM. 310,000 tested, 1.3% active. AID 2642;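 active = compounds whose thallium flux B-score, printed positive for inhibition, exceeds three library SD while starting fluorescence stays within three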;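 also: channel opened by potassium depolarization with thallium stimulus after 20 min compound exposure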
KCNK9 inh: blocks the human KCNK9 two-pore domain potassium channel. Q9NPC2. HEK293 KCNK9, FluxOR thallium flux fluorescence; hits give low values. B-score at 10 µM. 310,000 tested, 1.2% active;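 active = ratio B-score over 3 SD below the library mean, with starting fluorescence within 5 SD of its mean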;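 also: negative B-score means less thallium flux so channel inhibition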
KCNQ1 pot: human KCNQ1 channel potentiation or activation; P51787; CHO-K1 KCNQ1, thallium flux FluxOR fluorescence; hits give high values; B-score at 10 µM; 310,000 tested, 0.35% active; AID 2648;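 active = fluorescence ratio B-score, a plate-corrected score, at least three library SD, with initial intensity B-score within 5 SD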
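Assay system: CHO-K1 cells stably expressing KCNQ1. Medium: assay buffer for compound exposure, DMSO matched across wells. Timing: 37 °C overnight plating, 90-min dark dye load, 20-min compound pretreatment. Signal: kinetic FluxOR fluorescence, 10 s baseline plus 110 s post-stimulus.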
Kir21 block: blocks the mouse Kir2.1 inward-rectifier potassium channel; AID 1672; 310,000 tested, 0.85% active; HEK293-Kir2.1, FluxOR thallium flux fluorescence; hits give low values; P35561; B-score at 10 µM;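 active = fluorescence ratio B-score at or below minus 3 SD of library scores, with starting-brightness B-score within 2 SD, cut at about -4.2 in these data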;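 also: channel flux triggered by added potassium and thallium sulfate stimulus; B-score of peak minus minimum fluorescence over baseline after thallium stimulus; more negative B-score means stronger Kir2.1 block with less thallium influx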
KCNK3 inh: human KCNK3 channel inhibition, primary screen; O14649; AID 602410; B-score at 10 µM; CHO-KCNK3 thallium flux, FluxOR fluorescence; hits give low values; 340,000 tested, 0.84% active;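 active = B-score under library mean minus 4 SD, starting fluorescence ratio at most library mean plus 5 SD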;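 also: more negative B-score means stronger inhibition of thallium flux through KCNK3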
Target sequence (O14649 whole entry, looked up): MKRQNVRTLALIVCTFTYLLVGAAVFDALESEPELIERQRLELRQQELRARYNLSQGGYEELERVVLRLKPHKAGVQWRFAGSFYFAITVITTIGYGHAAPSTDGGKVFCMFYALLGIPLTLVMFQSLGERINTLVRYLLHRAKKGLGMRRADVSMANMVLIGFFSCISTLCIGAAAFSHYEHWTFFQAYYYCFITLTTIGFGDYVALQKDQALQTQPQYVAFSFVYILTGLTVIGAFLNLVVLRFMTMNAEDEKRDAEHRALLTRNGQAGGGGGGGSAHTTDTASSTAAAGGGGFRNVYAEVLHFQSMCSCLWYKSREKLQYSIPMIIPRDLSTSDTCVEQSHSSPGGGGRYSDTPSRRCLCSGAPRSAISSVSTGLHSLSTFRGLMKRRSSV
KCNK9 inh conf: human KCNK9 inhibitor confirmation. HEK293 KCNK9 cells, FluxOR thallium flux fluorescence. AID 492992. shares compounds with KCNK9 inh. inhibition, % at 10 µM. 4,900 tested, 43% active;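 active = thallium signal inhibited by more than 5 SD of the compound-free buffer control wells, on both duplicate plates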
Kir21 sel: tests whether KCNK9 modulators also affect mouse Kir2.1; inhibition, % at 10 µM; shares compounds with KCNK9 inh; 4,900 tested, 4% active; AID 492993; Kir2.1 cells, FluxOR thallium flux fluorescence;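 active = thallium signal drop more than 5 SD beyond the mean of the no-compound control wells, seen in both duplicate plates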;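 also: signal is fluorescence rise after thallium addition divided by baseline fluorescence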
HEK293 Tl ctr: second counter-screen for KCNK9 modulators: effect in non-induced cells. AID 492997. 4,900 tested, 40% active. shares compounds with KCNK9 inh. inhibition, % at 10 µM. non-induced KCNK9-HEK293, FluxOR thallium flux;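 active = thallium signal drop beyond 5 SD of the untreated control mean, on both duplicate plates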
Large screens that a line does not name were inactive (follow-up assays come after a bar, where shown). Hits are enriched below; roughly 3.8% of the tested compounds scored in any of these assays.

CCn1c2c(c3cc(Br)ccc31)CCC/C2=N\O	none
Cc1cccc(C(=O)OCC(=O)NC(C)CCc2ccccc2)c1O (centres undefined)	none
CC(=O)Nc1cccc(C(=O)OCC(=O)N(c2ccccc2)C2CCS(=O)(=O)C2)c1 (centres undefined)	none (no result: hERG protect, KCNQ1 block, KCNK9 inh, KCNQ1 pot, Kir21 block)
CCN1CCN(Cc2c(O)ccc3c2O/C(=C\c2ccccc2)C3=O)CC1	none
CC(=O)c1cccc(NCC(=O)Nc2cc(S(=O)(=O)N3CCCCC3)ccc2C)c1	none
O=C(C/C=N/OCc1ccc(F)cc1Cl)c1cnc(-c2ccccc2)s1	none | KCNK9 inh conf inactive | Kir21 sel inactive | HEK293 Tl ctr inactive
CNNCc1ccc(C(=O)NC(C)C)cc1	none
COc1ccccc1C1CCN(Cc2ccc3ccccc3c2)CC1	none | KCNK9 inh conf inactive | Kir21 sel 28% | HEK293 Tl ctr inactive
CCC(=O)c1ccc(OCc2ccc(C(=O)c3ccccc3)cc2)cc1	none
CC(C(=O)NCc1ccc(F)cc1)c1ccc([N+](=O)[O-])cc1 (centres undefined)	none
CCC(C)(C)n1nnnc1C(c1cccc(C#N)c1)N1CCN(c2cccc(C)c2C)CC1 (centres undefined)	KCNK9 inh -17, KCNK3 inh -9.5 | KCNK9 inh conf 74% | Kir21 sel inactive | HEK293 Tl ctr 38%
COc1ccc(-c2nn(-c3ccccc3F)cc2CNCCn2nc(C)cc2C)cc1	none | KCNK9 inh conf inactive | Kir21 sel inactive | HEK293 Tl ctr inactive
COc1ccc(CN(C)C(=O)c2ccc(NS(=O)(=O)c3ccc(F)cc3)cc2)c(OC)c1OC	none
Cn1c(SCC(=O)Nc2ccccc2)nnc1-c1ccc2nonc2c1	none
CC(C)N1CCSC1=S	none (no result: hERG protect, KCNQ1 block, KCNK9 inh, KCNQ1 pot, Kir21 block)
CC(C)NC(=O)c1onc(CSc2ccc(Cl)cc2)c1C(=O)NC(C)C	none | KCNK9 inh conf inactive | Kir21 sel inactive | HEK293 Tl ctr inactive
Cc1cc(=O)c2cc(Br)ccc2n1CC(=O)NCc1ccccc1	KCNK9 inh -9.7 | KCNK9 inh conf inactive | Kir21 sel inactive | HEK293 Tl ctr 33%
O=C(NCC1CCCO1)c1cn(Cc2ccccc2)nc1-c1ccc(Cl)cc1 (centres undefined)	none (no result: hERG protect, KCNQ1 block, KCNK9 inh, KCNQ1 pot, Kir21 block)
Cc1ccc(C)n1-c1nn(S(=O)(=O)c2ccccc2)c2cccc(F)c12	KCNK9 inh -15 | KCNK9 inh conf 58% | Kir21 sel inactive | HEK293 Tl ctr 42%
Cc1c(CCC(=O)O)c(=O)oc2cc3oc4c(c3cc12)CCCC4	none | KCNK9 inh conf inactive | Kir21 sel inactive | HEK293 Tl ctr inactive
Cc1noc(C)c1CSc1nc2ccccc2c(=O)n1-c1ccc(F)cc1F	none | KCNK9 inh conf inactive | Kir21 sel inactive | HEK293 Tl ctr 25%
N#CC1=C(N)C(C#N)(C#N)C(c2cccnc2)C2CCCC=C12 (centres undefined)	none (no result: KCNK3 inh)
COC(=O)c1cc2ccsc2n1Cc1nc(-c2ccc(OC)cc2)oc1C	KCNK9 inh -8.4 | KCNK9 inh conf 40% | Kir21 sel inactive | HEK293 Tl ctr 52%
Nc1ccc(C#Cc2ccc3oc4ccccc4c(=O)c3c2)cc1	none
CC(C)Cn1c(/C=N/Nc2nc3ccccc3[nH]2)nc2ccccc21	KCNQ1 block 11 | KCNK9 inh conf 27% | Kir21 sel inactive | HEK293 Tl ctr inactive
CCc1nc(Nc2cccc(OC)c2)c2oc3ccccc3c2n1	none
COc1ccc(S(=O)(=O)N(C)C)cc1NC(=O)CCCSc1ccccc1	none
CCOC(=O)c1c(NC(=O)CSc2nnc(C)s2)sc2c1CCC(C)C2 (centres undefined)	KCNK9 inh -9.8 | KCNK9 inh conf inactive | Kir21 sel inactive | HEK293 Tl ctr 52%
Cc1cc(O)ccc1Nc1nc(-c2sc(N)nc2C)cs1	none
Oc1ccc(N2CCN(c3nc(-c4cccs4)nc4ccccc34)CC2)cc1	KCNK9 inh -8.4 | KCNK9 inh conf inactive | Kir21 sel inactive | HEK293 Tl ctr inactive
CC(C)[C@H](NC(=O)N1CC(=O)Nc2ccccc21)C(=O)N[C@H](Cc1ccccc1)C(=O)O	none
CC1CCCCC12NC(=O)N(CC(=O)NCCc1c[nH]c3ccccc13)C2=O (centres undefined)	none (no result: hERG protect, KCNQ1 block, KCNK9 inh, KCNQ1 pot, Kir21 block)
CCS(=O)(=O)N1CCC(C(=O)Oc2ccc(C)c(C)c2)CC1	none
c1ccc(-c2ccccc2OCCOCCN2CCCCC2)cc1	none
COc1ccc(NC(=O)CC2CCCC2)cc1S(=O)(=O)N1CCCCC1	none
Cc1ccc(Cl)cc1N1CCN(Cc2nc3c(c(=O)[nH]c(=O)n3C)n2Cc2ccccc2F)CC1	KCNK9 inh -8.8 | KCNK9 inh conf inactive | Kir21 sel inactive | HEK293 Tl ctr inactive
CCCOc1ccc(-c2c(=O)n(OCc3ccc([N+](=O)[O-])cc3)c3ccccc3[n+]2[O-])cc1	KCNK9 inh -11 | KCNK9 inh conf 50.5% | Kir21 sel inactive | HEK293 Tl ctr 33.5%
CCn1cc([N+](=O)[O-])c(C(=O)N2CCCCCC2)n1	none
O=C(CCC(=O)c1cccs1)OCc1nc2ccccc2s1	none
Cc1ccc(C)c(S(=O)(=O)NCC(c2ccco2)N2CCc3ccccc3C2)c1 (centres undefined)	KCNK9 inh -11 | KCNK9 inh conf 48% | Kir21 sel inactive | HEK293 Tl ctr 41%
COc1cccc(C(=O)NCC(C)(C)SCc2ccc(F)cc2)c1	none | KCNK9 inh conf inactive | Kir21 sel inactive | HEK293 Tl ctr inactive
CCOc1ccc(OCCC(=O)OC(C)C(=O)Nc2ccc(Cl)cn2)cc1 (centres undefined)	none (no result: hERG protect, KCNQ1 block, KCNK9 inh, KCNQ1 pot, Kir21 block)
O=C(NCC(c1ccco1)N1CCc2ccccc2C1)c1cccc(Br)c1 (centres undefined)	KCNK9 inh -12 | KCNK9 inh conf inactive | Kir21 sel inactive | HEK293 Tl ctr 26%

Screening results (PubChem BioAssay)
